Series [1] is described as follows: Dark cytotoxicity against human SKOV3 cells assessed as cell viability after 72 hrs by MTT assay. Format: cell-based. To be noted: SK-OV-3, 72 h. Summed up: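 SKOV-3 cells seeded at 5000/well, incubated 24 h, then treated from 2 mM DMSO stocks diluted in medium to final concentrations; kept in the dark 72 h. MTT ([…]) added, formazan dissolved in DMSO, absorbance 570 nm minus 650 nm background; viability as percentage of untreated wells.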

The nature of series [2]: Retention time of the compound in DMSO treated with (Pc-(L-PTX)2) by mass spectroscopy/HPLC analysis. Format: physicochemical.
The nature of series [3]: Ratio of photocytotoxic IC50 for human SKOV3 cells measured after drug wash out to photocytotoxic IC50 for human SKOV3 cells measured before drug wash out. Format: functional, SK-OV-3.
In series [4] the target is T1, Tubulin (Sus scrofa) (UniProt P02554+P02550). Description: Induction of porcine brain tubulin polymerization at 1.5 uM irradiated with 5.6 mW/cm2 of far-red light for 30 mins measured every 2 mins for 1 hr by fluorescence analysis.
The nature of series [5]: Drug degradation […] at 10 uM after 24 hrs by HPLC analysis under dark conditions. The conditions noted are these: read-out: Drug degradation. The format is physicochemical. Summed up:
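10 μM solution in complete cell culture medium, made from DMSO stock, kept at 37 °C in the dark. Aliquots taken at 0, 2, 24, 48, 96 and 168 h, extracted with dichloromethane, reconstituted in 5% DMSO in ACN. Analysed by isocratic HPLC (90% ACN/10% 10 mM ammonium acetate, 0.5 mL/min); remaining percentage versus t = 0, three experiments.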

The nature of series [6]: Photocytotoxicity against human SKOV3 cells assessed as cell viability incubated for 24 hrs under dark conditions followed by 5.6 mW/cm2 of laser illumination for 30 mins measured after 72 hrs by MTT assay. The conditions noted are these: SK-OV-3. Format: functional, cell-based. Summed up:
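SKOV-3 cells (5000/well) dosed from 2 mM DMSO stocks diluted in medium; after 24 h dark incubation, plates illuminated uncovered on orbital shaker with 690 nm diode laser, 5.6 mW/cm² for 30 min (10 J/cm²). Incubated a further 72 h, then MTT read at 570 nm with 650 nm background; viability as percentage of untreated controls.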

Series [7] in a line: Drug uptake in nucleus of human SKOV3 cells at 0.5 uM after 23 hrs by tubulin tracker green fluorescent dye based confocal microscopy. The format is ADME, cell-based. To be noted: sk-ov-3, 23 h. A digest of the protocol:
(§1)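 SKOV-3 cells grown in α-MEM with 10% bovine growth serum, 2 mM L-glutamine, penicillin/streptomycin and fungizone were seeded on coverslips, cultured 24 h, then exposed to prodrug at 500 nM for 24 h under minimal light. Tubulin tracker green, 1 µM final in HBSS, added 45-60 min at 37 °C, then washed. Confocal imaging: tracker excitation 488 nm/emission 500-550 nm, prodrug excitation 633 nm/emission 650-800 nm, three random fields per treatment.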

Series [8] can be described thus: Retention time of the compound at 10 uM by HPLC analysis. The format is physicochemical. Summed up:
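Complete medium containing 10 µM compound held at 37 °C in the dark. Samples were extracted into dichloromethane, dried, and taken up in 5% DMSO in ACN. Isocratic HPLC with 90% ACN/10% 10 mM ammonium acetate at 0.5 mL/min; detection by diode array at 675 nm.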

Series [9] can be described thus: Photocytotoxicity against human SKOV3 cells assessed as cell viability incubated for 24 hrs under dark conditions followed by 5.6 mW/cm2 of laser illumination for 30 mins measured 72 hrs post drug wash out by MTT assay. Format: functional, cell-based. The conditions noted are these: SK-OV-3. A digest of the protocol:
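SKOV-3 cells (5000/well) held 24 h in the dark with drug, illuminated at 690 nm, 5.6 mW/cm², 30 min (10 J/cm²). Medium then replaced with fresh medium to remove released material, followed by 72 h incubation and MTT readout (570 nm, 650 nm background), viability relative to untreated wells.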

In series [10] the target is T1, Tubulin (Sus scrofa). Description: Induction of porcine brain tubulin polymerization at 30 uM measured every 2 mins for 1 hr by fluorescence analysis in presence of GTP. Summed up:
(§2)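 Fluorescence-based tubulin polymerization kit. Compound in DMSO diluted with water, then combined with tubulin and GTP in buffer at 37 °C. Fluorescence (excitation 360 nm, emission 450 nm) read every 2 min for 1 h.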

The target of series [11] is T1, Tubulin (Sus scrofa). Description: Induction of porcine brain tubulin polymerization at 3 uM after 40 mins by fluorescence analysis in presence of GTP. A digest of the protocol: as §2
A short description of series [12]: Drug degradation in complete medium at 10 uM after 96 hrs by HPLC analysis under dark conditions.
Series [13] in a line: Ratio of compound IC50 to PTX IC50 for dark cytotoxicity against human SKOV3 cells. To be noted: read-out: Ratio IC50. The format is cell-based, SK-OV-3.
Series [14] is described as follows: Drug uptake in cytosol of human SKOV3 cells at 0.5 uM after 23 hrs by tubulin tracker green fluorescent dye based confocal microscopy. Format: ADME, cell-based, SK-OV-3. Summed up: as §1
The nature of series [15]: nOctanol-phosphate buffer partition coefficient, log D of the compound at pH 7.4 incubated for 3 hrs in dark condition by fluorimeter. To be noted: octanol/water, pH 7.4, 3 h. The format is physicochemical.

pIC50: −log10 of the molar value. Active and inactive are the calls of the source. No cut-off for these calls is given here.

T1 sequence (P02550 whole entry, looked up): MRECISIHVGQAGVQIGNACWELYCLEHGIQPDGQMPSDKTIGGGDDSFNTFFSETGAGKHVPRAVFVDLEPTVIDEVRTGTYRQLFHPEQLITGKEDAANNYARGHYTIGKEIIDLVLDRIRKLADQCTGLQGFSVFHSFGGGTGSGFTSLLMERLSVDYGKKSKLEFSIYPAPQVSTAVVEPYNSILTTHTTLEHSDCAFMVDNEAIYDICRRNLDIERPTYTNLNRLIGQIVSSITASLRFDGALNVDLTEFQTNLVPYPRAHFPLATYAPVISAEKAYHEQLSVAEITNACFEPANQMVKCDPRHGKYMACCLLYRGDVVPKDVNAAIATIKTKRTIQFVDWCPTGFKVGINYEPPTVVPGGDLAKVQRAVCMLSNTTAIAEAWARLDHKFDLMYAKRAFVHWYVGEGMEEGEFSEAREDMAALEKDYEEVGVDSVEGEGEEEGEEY
T1 sequence (P02554 whole entry, looked up): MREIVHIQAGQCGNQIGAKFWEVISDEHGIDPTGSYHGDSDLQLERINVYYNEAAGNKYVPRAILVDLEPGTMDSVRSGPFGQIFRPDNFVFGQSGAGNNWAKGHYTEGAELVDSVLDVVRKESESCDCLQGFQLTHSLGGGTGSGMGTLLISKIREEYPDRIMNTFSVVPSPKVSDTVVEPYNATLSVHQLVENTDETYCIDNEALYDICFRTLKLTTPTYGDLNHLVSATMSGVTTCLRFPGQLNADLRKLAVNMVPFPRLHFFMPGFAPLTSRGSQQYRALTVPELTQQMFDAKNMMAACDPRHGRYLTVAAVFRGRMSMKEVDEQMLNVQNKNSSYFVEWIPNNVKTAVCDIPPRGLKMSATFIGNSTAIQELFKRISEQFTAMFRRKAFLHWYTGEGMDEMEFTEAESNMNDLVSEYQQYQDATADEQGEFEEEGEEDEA

On to `CC(=O)O[C@H]1C(=O)[C@@]2(C)[C@H]([C@H](OC(=O)c3ccccc3)[C@]3(O)C[C@H](OC(=O)[C@H](O)[C@@H](NC(=O)c4ccccc4)c4ccccc4)C(C)=C1C3(C)C)[C@]1(OC(C)=O)CO[C@@H]1C[C@@H]2O` [PACLITAXEL], for which the negative logarithm of the IC50 (pIC50) in series [1] was 8.33. In series [2], the Retention_time came to 11 min.
As to `CC(=O)O[C@H]1C(=O)[C@@]2(C)[C@H](O)C[C@@H]3OC[C@]3(OC(C)=O)[C@@H]2[C@@H](OC(=O)c2ccccc2)[C@]2(O)C[C@@H](OC(=O)[C@@H](OC(=O)CCC(=O)N3CCN(CCO[Si]4(OCCN5CCN(C(=O)CCC(=O)O[C@@H](C(=O)O[C@@H]6C[C@@]7(O)[C@H](OC(=O)c8ccccc8)[C@H]8[C@@]9(OC(C)=O)CO[C@H]9C[C@@H](O)[C@]8(C)C(=O)[C@H](OC(C)=O)C(=C6C)C7(C)C)[C@H](NC(=O)c6ccccc6)c6ccccc6)CC5)n5c6c7ccccc7c5/N=C5N=C(/N=c7/c8ccccc8/c(n74)=N/C4=NC(=N\6)/c6ccccc64)c4ccccc4\5)CC3)[C@H](NC(=O)c3ccccc3)c3ccccc3)C(C)=C1C2(C)C` (some centres undefined), the negative-log IC50 (pIC50) in [1] is 5.89; in [6], 7.62; in [9], 7.28. Besides, the “Ratio IC50” value in [3] stood at 2. Further, the result on Tubulin (Sus scrofa) [4], on Tubulin (Sus scrofa) [10] and on Tubulin (Sus scrofa) [11] was inactive. Further, the degraded at 24 h, 10 µM in [5] stood at 4%. Further, the Drug uptake entry in series [7] is “Not Active”; in series [14], “Active”. The Retention_time in series [8] is 21 min. Moreover, the degraded at 96 h, 10 µM in series [12] is 14%. Further, in series [13], the selectivity ratio is 270. This molecule also registered a logD in [15] of more than 3.1.
As for `CC(=O)O[C@H]1C(=O)[C@@]2(C)[C@H]([C@H](OC(=O)c3ccccc3)[C@]3(O)C[C@H](OC(=O)[C@H](OC(=O)/C=C/N4CCN(CCO[Si]5(OCCN6CCN(/C=C/C(=O)O[C@@H](C(=O)O[C@H]7C[C@@]8(O)[C@@H](OC(=O)c9ccccc9)[C@@H]9[C@]%10(OC(C)=O)CO[C@@H]%10C[C@H](O)[C@@]9(C)C(=O)[C@H](OC(C)=O)C(=C7C)C8(C)C)[C@@H](NC(=O)c7ccccc7)c7ccccc7)CC6)n6c7c8ccccc8c6/N=C6N=C(/N=c8/c9ccccc9/c(n85)=N/C5=NC(=N\7)/c7ccccc75)c5ccccc5\6)CC4)[C@@H](NC(=O)c4ccccc4)c4ccccc4)C(C)=C1C3(C)C)[C@]1(OC(C)=O)CO[C@@H]1C[C@@H]2O`, the values for the pIC50 in series [1], in series [6] and in series [9] were 6.04, 8.41 and 7.05, respectively. Further, in series [3], the “Ratio IC50” value is 23. Also, on Tubulin (Sus scrofa) [4], the outcome was Active. Besides, the Drug uptake entry in [7] is on record as “Not Active”; in series [14], “Active”. The Retention_time in series [8] came out at 32 min. For the same molecule, the result at Tubulin (Sus scrofa) [10] and at Tubulin (Sus scrofa) [11] was inactive. In addition, the degraded at 96 h, 10 µM in series [12] was less than 7%. Besides, the selectivity ratio in series [13] worked out at 190. Further, the pH-dependent lipophilicity (logD) in series [15] is reported as more than 3.1.

For the origin of these results see ChEMBL document CHEMBL3804770 (J Med Chem, 2016).
